Assay results reported in ChEMBL document CHEMBL3734683, “Synthesis and pharmacological screening of a large library of 1,3,4-thiadiazolines as innovative therapeutic tools for the treatment of prostate cancer and melanoma” (2015).
Activity calls are given as the source filed them. The rule behind the calls is not given here.

Tests used:
PC-3 [1] = assay: Antiproliferative activity against human PC3 cells assessed as reduction in cell viability at 0.5 to 100 uM after 72 hrs by MTT assay; assay type: functional, cell-based
In short: (§1)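 Cells plated, compound added after 24 h (DMSO dilution into culture medium), in triplicate; after 72 h, MTT added for 4 h. Controls were cells in medium alone; blanks were medium-only wells. Viability expressed as percent of viable cells versus control, mean of at least three independent assays.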

SK-MEL-28 [2] = assay: Antiproliferative activity against human SK-MEL-28 cells assessed as reduction in cell viability at 5 to 50 uM after 72 hrs by MTT assay; assay type: functional, cell-based; in short: as §1
SK-MEL-5 [3] = assay: Antiproliferative activity against human SK-MEL-5 cells assessed as reduction in cell viability at 5 to 50 uM after 72 hrs by MTT assay; assay type: functional, cell-based; in short: as §1
SK-MEL-5 [4] = assay: Reduction in cyclin D1 protein level in human SK-MEL-5 cells at 5 uM after 24 hrs by RT-PCR analysis relative to control; assay type: functional, cell-based
SK-MEL-28 [5] = assay: Cell cycle arrest in human SK-MEL-28 cells assessed as accumulation at G2/M phase at 5 uM after 24 hrs by propidium iodide staining-based FACS analysis; assay type: functional
SK-MEL-5 [6] = assay: Cell cycle arrest in human SK-MEL-5 cells assessed as accumulation at G2/M phase at 5 uM after 24 hrs by propidium iodide staining-based FACS analysis; assay type: functional
SK-MEL-28 [7] = assay: Cell cycle arrest in human SK-MEL-28 cells assessed as accumulation of cells with 4N DNA at 5 uM after 96 hrs by propidium iodide staining-based FACS analysis; assay type: functional
SK-MEL-28 [8] = assay: Reduction in cyclin D1 mRNA expression in human SK-MEL-28 cells at 5 uM after 24 hrs by RT-PCR analysis relative to control
[9] = Cell cycle arrest in human PC3 cells assessed as accumulation of cells with 4N DNA at 5 uM after 96 hrs by propidium iodide staining-based FACS analysis; assay type: functional; details: PC-3
[10] = Cytotoxicity against human PC3 cells assessed as cell viability at 5 uM after 72 hrs by tryphan blue staining based microscopy (reference value: 95 to 98 %); assay type: functional; details: PC-3, 72 h, read-out: Activity
SK-MEL-5 [11] = assay: Cell cycle arrest in human SK-MEL-5 cells assessed as accumulation of cells with 4N DNA at 5 uM after 96 hrs by propidium iodide staining-based FACS analysis; assay type: functional
[12] = Cell cycle arrest in human PC3 cells assessed as accumulation at G2/M phase at 5 uM after 24 hrs by propidium iodide staining-based FACS analysis; assay type: functional; details: PC-3
PC-3 [13] = assay: Reduction in cyclin D1 protein level in human PC3 cells at 5 uM after 24 hrs by RT-PCR analysis relative to control; assay type: functional, cell-based
[14] = Cytotoxicity against human PC3 cells assessed as cell viability at 100 nM after 72 hrs by tryphan blue staining-based microscopy (reference value: 95 to 98 %); assay type: functional; details: PC-3, 72 h, read-out: Activity

CCC(=O)NC1=NN(C(=O)CC)C(CC)(c2ccccc2)S1 (stereo not given)
Activity (PC-3 [1]): Active

CC(=O)NC1=NN(C(C)=O)C(C)(c2cc(F)ccc2F)S1 (stereo not given)
Activity (PC-3 [1]): Active

CC1(c2ccccc2)SC(NC(=O)C(Cl)Cl)=NN1C(=O)C(Cl)Cl (stereo not given)
Activity (SK-MEL-28 [2]): Active | Activity (SK-MEL-5 [3]): Active | Activity (PC-3 [1]): Active

CC(=O)NC1=NN(C(C)=O)C(C)(c2ccccc2)S1 (stereo not given)
Activity (SK-MEL-5 [4]): Active | Activity (SK-MEL-28 [5]): Active | Activity (SK-MEL-5 [6]): Active | Activity (SK-MEL-28 [7]): Active | Activity (SK-MEL-28 [2]): Active | Activity (SK-MEL-5 [3]): Active | Activity (SK-MEL-28 [8]): Active | Activity [9]: Active | viability at 5 µM [10]: 25% | Activity (SK-MEL-5 [11]): Active | Activity (PC-3 [1]): Active | Activity [12]: Active | Activity (PC-3 [13]): Active

CC(=O)NC1=NN(C(C)=O)C(C)(c2ccccn2)S1 (stereo not given)
Activity (PC-3 [1]): Active

C=CCCC1(C)SC(NC(=O)CC)=NN1C(=O)CC (stereo not given)
Activity (SK-MEL-28 [2]): Active | Activity (SK-MEL-5 [3]): Active

CC(=O)NC1=NN(C(C)=O)C(C)(c2cccs2)S1 (stereo not given)
Activity (PC-3 [1]): Active

CC(=O)NC1=NN(C(C)=O)C(C)(c2ccc(OC(C)=O)cc2)S1 (stereo not given)
Activity (PC-3 [1]): Active

CC(=O)NC1=NN(C(C)=O)C(C)(c2cccnc2)S1 (stereo not given)
Activity (SK-MEL-28 [2]): Active | Activity (SK-MEL-5 [3]): Active

CCCCC1(CC)SC(NC(=O)CC)=NN1C(=O)CC (stereo not given)
Activity (PC-3 [1]): Active

CCC1(c2ccccc2)SC(NC(C)=O)=NN1C(C)=O (stereo not given)
Activity (SK-MEL-5 [4]): Active | Activity (SK-MEL-28 [5]): Active | Activity (SK-MEL-5 [6]): Active | Activity (SK-MEL-28 [7]): Active | Activity (SK-MEL-28 [2]): Active | Activity (SK-MEL-5 [3]): Active | Activity (SK-MEL-28 [8]): Active | Activity [9]: Active | viability at 5 µM [10]: 18% | Activity (SK-MEL-5 [11]): Active | Activity (PC-3 [1]): Active | Activity [12]: Active | Activity (PC-3 [13]): Active

CC(=O)O[C@@]12CO[C@@H]1C[C@H](O)[C@@]1(C)C(=O)[C@H](O)C3=C(C)[C@@H](OC(=O)[C@H](O)[C@@H](NC(=O)OC(C)(C)C)c4ccccc4)C[C@@](O)([C@@H](OC(=O)c4ccccc4)[C@H]21)C3(C)C [DOCETAXEL ANHYDROUS]
viability at 0.1 µM [14]: 32%
